Assay results: ChEMBL document CHEMBL1136047, “Discovery of N-[2-[2-[[3-methoxy-4-(5-oxazolyl)phenyl]amino]-5-oxazolyl]phenyl]-N-methyl-4- morpholineacetamide as a novel and potent inhibitor of inosine monophosphate dehydrogenase with excellent in vivo activity” (J Med Chem, 2002)

How the values were obtained:
CCRF-CEM = assay: In vitro secondary T-cell (CEM) proliferation assay; format: functional, cell-based; settings: Homo sapiens
Procedure, shortened: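 Inhibition of CEM T-cell line proliferation. IC50 in μM, reported as the mean of n = 3 determinations.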

[1] = molecular target: T1, Inosine-5'-monophosphate dehydrogenase 2 (Homo sapiens, UniProt P12268); assay: Inhibition of human inosine-5'-monophosphate dehydrogenase 2
[2] = molecular target: T1, Inosine-5'-monophosphate dehydrogenase 2; assay: In vitro concentration that causes 50% inhibition of Inosine-5'-monophosphate dehydrogenase 2
Procedure, shortened: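 Inhibition of IMPDH type II catalytic activity. IC50 reported as the mean of n = 3 determinations.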

[3] = Cmax was evaluated after 20 umol/kg of peroral administration; format: ADME, organism-based; set-up: dose 20 umol/kg, route oral; settings: rat, in vivo, po
Procedure, shortened: (§1)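 Pharmacokinetics measured in rats.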

[4] = Plasma clearance was evaluated after 10 uM/kg of intra arterial administration; format: ADME, organism-based; settings: rat; procedure, shortened: as §1
[5] = Bioavailability was evaluated after 20 uM/kg of peroral administration; format: ADME, organism-based; settings: rat, in vivo, po, read-out: Bioavailabiility; procedure, shortened: as §1
[6] = Half-life was evaluated after 10 uM/kg of intra arterial administration; format: ADME, organism-based; settings: rat, in vivo; procedure, shortened: as §1
[7] = Half-life was evaluated after 20 uM/kg of peroral administration; format: ADME, organism-based; settings: rat, in vivo, po; procedure, shortened: as §1
Rattus norvegicus [8] = assay: Area under the curve was evaluated after 10 uM/kg of intra arterial administration; format: ADME, organism-based; settings: in vivo, other; procedure, shortened: as §1
Rattus norvegicus [9] = assay: Area under the curve was evaluated after 20 uM/kg of peroral administration; format: ADME, organism-based; settings: in vivo, po; procedure, shortened: as §1
[10] = Vss was evaluated after 10 uM/kg of intra arterial administration; format: ADME, organism-based; settings: rat, in vivo, read-out: Vss; procedure, shortened: as §1

Structure (SMILES) | IC50 (CCRF-CEM) [nM] | IC50 [1] [nM] | further results
COc1cc(Nc2ncc(-c3ccc(C)cc3)o2)ccc1-c1cnco1 | > 10000 | 85 | 
COc1cc(Nc2ncc(-c3ccccc3N(C)C(=O)Cn3cccn3)o2)ccc1-c1cnco1 | 890 | 11 | 
COc1cc(Nc2ncc(-c3ccccc3C(=O)O)o2)ccc1-c1cnco1 |  |  | inhibition [2]: 11%
COc1cc(Nc2ncc(-c3ccccc3N(C)C(C)=O)o2)ccc1-c1cnco1 | 730 | 18 | 
CNCC(=O)N(C)c1ccccc1-c1cnc(Nc2ccc(-c3cnco3)c(OC)c2)o1 | 960 | 22 | 
COc1c(C)c2c(c(O)c1C/C=C(\C)CCC(=O)O)C(=O)OC2 [MYCOPHENOLIC ACID] | 340 |  | 
COc1cc(Nc2ncc(-c3ccccc3N(C)C(=O)CCN3CCOCC3)o2)ccc1-c1cnco1 | 680 | 13 | 
COc1cc(Nc2ncc(-c3ccccc3)o2)ccc1-c1cnco1 | 7000 | 20 | 
COc1cc(Nc2ncc(-c3ccccc3OC)o2)ccc1-c1cnco1 | 7000 | 23 | 
COc1cc(Nc2nc(C)c(-c3ccccc3)o2)ccc1-c1cnco1 | 9000 | 27 | 
COc1cc(Nc2ncc(-c3ccccc3N(C)C(=O)CN3CCN(C)CC3)o2)ccc1-c1cnco1 | 940 | 17 | 
CCc1nc(Nc2ccc(-c3cnco3)c(OC)c2)oc1-c1ccccc1 | > 10000 | 86 | 
COc1cc(Nc2ncc(-c3ccccc3C)o2)ccc1-c1cnco1 | > 10000 | 25 | 
COc1ccc(-c2cnc(Nc3ccc(-c4cnco4)c(OC)c3)o2)cc1 | 9000 | 115 | 
COc1cc(Nc2ncc(-c3ccccc3N(C)C(=O)CN(C)C)o2)ccc1-c1cnco1 | 1000 | 15 | 
COc1cc(Nc2ncc(-c3ccccc3N(C)C(=O)CNC(C)(C)C)o2)ccc1-c1cnco1 | 700 | 20 | 
COc1cc(Nc2ncc(-c3ccccc3N(C)C(=O)Cn3cncn3)o2)ccc1-c1cnco1 | 650 | 13 | 

Second part, led by results:

IC50 (CCRF-CEM) [nM] | IC50 [1] [nM] | Structure (SMILES) | further results
9000 | 141 | COc1cc(Nc2ncc(-c3ccccc3C(=O)N(C)C)o2)ccc1-c1cnco1 | 
> 10000 | 97 | COc1cccc(-c2cnc(Nc3ccc(-c4cnco4)c(OC)c3)o2)c1 | 
 | 12 | COc1cc(Nc2ncc(-c3ccccc3N(C)C(=O)CN3CCOCC3)o2)ccc1-c1cnco1 | Cmax [3]: 1500 nM; clearance [4]: 71 mL/min/kg; bioavailability [5]: 25%; half-life [6]: 5.9 h; half-life [7]: 2.5 h; AUC (Rattus norvegicus [8]): 2.37 µM·h; AUC (Rattus norvegicus [9]): 1.2 µM·h; Vd [10]: 2.1 L/kg
> 10000 | 127 | CCOC(=O)c1ccccc1-c1cnc(Nc2ccc(-c3cnco3)c(OC)c2)o1 | 
1000 | 30 | COc1cc(Nc2ncc(-c3ccccc3NC(C)=O)o2)ccc1-c1cnco1 | 
8000 | 104 | CNC(=O)c1ccccc1-c1cnc(Nc2ccc(-c3cnco3)c(OC)c2)o1 | 
430 | 10 | COc1cc(NC(=O)Nc2cccc(CNC(=O)O[C@H]3CCOC3)c2)ccc1-c1cnco1 [MERIMEPODIB] | 
> 10000 | 70 | COc1cc(Nc2ncc(-c3cccc(C)c3)o2)ccc1-c1cnco1 | 
